Measured values taken from ChEMBL document CHEMBL4257459, “Synergistic antifungal effect of cyclized chalcone derivatives and fluconazole against Candida albicans” (2017).
Converted amounts (≈) assume the structure as drawn.

Key:
[1] = system: Candida albicans; test: Antifungal activity against fluconazole susceptible Candida albicans 0079gr by CLSI protocol based broth microdilution method; type: functional
Procedure, shortened: (§1)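 Clinical isolates and control strain subcultured at least twice on TSA, 37 °C, 48 h. MICs by CLSI M27-A3 broth microdilution; compounds dissolved in DMSO to 2000 μg mL–1 stock. Fluconazole positive control, culture, media and DMSO vehicle controls in each run. Duplicate experiments; MIC in μg mL–1.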

[2] = system: Candida albicans; test: Inhibition of ABC efflux pumps in fluconazole susceptible Candida albicans 002B1 assessed as reduction in energy-dependent rhodamine 6G efflux in presence of 0.1 M glucose after 25 mins […] relative to control
[3] = system: Candida albicans; test: Inhibition of ABC efflux pumps in fluconazole susceptible Candida albicans 0072gr assessed as reduction in energy-dependent rhodamine 6G efflux in presence of 0.1 M glucose after 25 mins […] relative to control
[4] = system: Candida albicans; test: Inhibition of ABC efflux pumps in fluconazole resistant Candida albicans 167-1 assessed as reduction in energy-dependent rhodamine 6G efflux in presence of 0.1 M glucose after 25 mins […] relative to control
[5] = system: Candida albicans; test: Antifungal activity against fluconazole susceptible Candida albicans 004B1 in presence of fluconazole by CLSI protocol based broth microdilution method; type: functional
[6] = system: Candida albicans; test: Antifungal activity against fluconazole susceptible Candida albicans 002B1 by CLSI protocol based broth microdilution method; type: functional; procedure, shortened: as §1
[7] = system: Candida albicans; test: Inhibition of ABC efflux pumps in fluconazole resistant Candida albicans 167-2 assessed as reduction in energy-dependent rhodamine 6G efflux in presence of 0.1 M glucose after 25 mins […] relative to control
[8] = system: Candida albicans; test: Antifungal activity against fluconazole susceptible Candida albicans 003gr by CLSI protocol based broth microdilution method; type: functional; procedure, shortened: as §1
[9] = system: Candida albicans; test: Antifungal activity against fluconazole resistant Candida albicans 167-1 by CLSI protocol based broth microdilution method; type: functional
Procedure, shortened: (§2)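 Broth microdilution per CLSI M27-A3 against clinical C. albicans isolates. Strains sub-cultured at least twice on Tryptone Soya Agar, 37 °C, 48 h. Compounds dissolved in DMSO at 2000 μg mL–1 stock. Fluconazole positive control, plus culture, media and vehicle controls. Run in duplicate; MIC in μg mL–1.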

[10] = system: Candida albicans; test: Antifungal activity against fluconazole susceptible Candida albicans 003gr in presence of fluconazole by CLSI protocol based broth microdilution method; type: functional
[11] = system: Candida albicans; test: Down regulation of ERG11 gene expression in fluconazole resistant Candida albicans A171 at MIC after 2 hrs by qRT PCR analysis relative to control; type: functional
Procedure, shortened: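 Cells exposed 2 h to test agents at MIC. Total RNA isolated, cDNA synthesized, qPCR for ERG11 with ACT1 as endogenous control. Triplicate independent experiments, reported as mean ± standard deviation.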

[12] = system: Candida albicans; test: Antifungal activity against fluconazole resistant Candida albicans A171 in presence of fluconazole by CLSI protocol based broth microdilution method; type: functional
Procedure, shortened: (§3)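 Checkerboard-style combination with fluconazole at a 1 : 1 ratio, over concentrations 2–4 fold below each agent's MIC alone, by CLSI broth microdilution. Fractional inhibitory concentration index calculated and interpreted as synergy (<0.5), additive (0.5–1), indifferent or antagonistic.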

[13] = system: Candida albicans; test: Inhibition of ABC efflux pumps in fluconazole susceptible Candida albicans 0079gr assessed as reduction in energy-dependent rhodamine 6G efflux in presence of 0.1 M glucose after 25 mins by fluorescence assay relative to control
Procedure, shortened: (§4)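 Cells grown in TSB at 37 °C for 8 h, washed, resuspended in glucose-free PBS at 1 × 10^8 cells. De-energized 45 min with 5 mM deoxyglucose plus 5 mM dinitrophenol. […] Washed, sampled 5–25 min, then 0.1 M glucose added. Absorbance 527 nm, R6G from standard curve.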

[14] = system: Candida albicans; test: Antifungal activity against fluconazole susceptible Candida albicans 002B1 in presence of fluconazole by CLSI protocol based broth microdilution method; type: functional
[15] = system: Candida albicans; test: Inhibition of ABC efflux pumps in fluconazole susceptible Candida albicans 003gr assessed as reduction in energy-dependent rhodamine 6G efflux in presence of 0.1 M glucose after 25 mins […] relative to control
[16] = system: Candida albicans; test: Antifungal activity against fluconazole resistant Candida albicans 167-1 in presence of fluconazole by CLSI protocol based broth microdilution method; type: functional; procedure, shortened: as §3
[17] = system: Candida albicans; test: Antifungal activity against fluconazole resistant Candida albicans A171 by CLSI protocol based broth microdilution method; type: functional; procedure, shortened: as §2
[18] = system: Candida albicans; test: Antifungal activity against fluconazole resistant Candida albicans 167-2 by CLSI protocol based broth microdilution method; type: functional; procedure, shortened: as §2
[19] = system: Candida albicans; test: Inhibition of ABC efflux pumps in fluconazole susceptible Candida albicans 004B1 assessed as reduction in energy-dependent rhodamine 6G efflux in presence of 0.1 M glucose after 25 mins by fluorescence assay relative to control; procedure, shortened: as §4
[20] = system: Candida albicans; test: Antifungal activity against fluconazole susceptible Candida albicans 004B1 by CLSI protocol based broth microdilution method; type: functional; procedure, shortened: as §1
[21] = system: Candida albicans; test: Antifungal activity against Candida albicans ATCC 90028 by CLSI protocol based broth microdilution method; type: functional; procedure, shortened: as §1
[22] = system: Candida albicans; test: Antifungal activity against fluconazole susceptible Candida albicans 004gr by CLSI protocol based broth microdilution method; type: functional; procedure, shortened: as §1
[23] = system: Candida albicans; test: Antifungal activity against fluconazole susceptible Candida albicans 0072gr by CLSI protocol based broth microdilution method; type: functional; procedure, shortened: as §1
[24] = system: Candida albicans; test: Inhibition of ABC efflux pumps in fluconazole resistant Candida albicans A171 assessed as reduction in energy-dependent rhodamine 6G efflux in presence of 0.1 M glucose after 25 mins by fluorescence assay relative to control; procedure, shortened: as §4
[25] = system: Candida albicans; test: Antifungal activity against fluconazole susceptible Candida albicans 0079gr in presence of fluconazole by CLSI protocol based broth microdilution method; type: functional
[26] = system: Candida albicans; test: Inhibition of ergosterol biosynthesis in fluconazole resistant Candida albicans A171 at 0.5 to 1 times MIC relative to control; type: functional
Procedure, shortened: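 Total sterols quantified by alcoholic KOH extraction in cells grown in 50 ml TSB with compounds at MIC and ½ MIC; untreated and 8 μg mL–1 fluconazole controls. Spectral scan; ergosterol content from A281.5 and A230 absorbances, dilution factor and pellet weight, correcting for 24(28) DHE.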

[27] = system: Candida albicans; test: Inhibition of ABC efflux pumps in fluconazole susceptible Candida albicans 004gr assessed as reduction in energy-dependent rhodamine 6G efflux in presence of 0.1 M glucose after 25 mins by fluorescence assay relative to control; procedure, shortened: as §4
[28] = system: Candida albicans; test: Antifungal activity against fluconazole resistant Candida albicans 167-2 in presence of fluconazole by CLSI protocol based broth microdilution method; type: functional; procedure, shortened: as §3
[29] = system: Candida albicans; test: Antifungal activity against fluconazole susceptible Candida albicans 004gr in presence of fluconazole by CLSI protocol based broth microdilution method; type: functional
[30] = system: Candida albicans; test: Antifungal activity against Candida albicans ATCC 90028 in presence of fluconazole by CLSI protocol based broth microdilution method; type: functional
[31] = system: Candida albicans; test: Antifungal activity against fluconazole susceptible Candida albicans 0072gr in presence of fluconazole by CLSI protocol based broth microdilution method; type: functional
[32] = system: Candida albicans; test: Down regulation of ERG11 gene expression in fluconazole susceptible Candida albicans ATCC 90028 at MIC after 2 hrs by qRT PCR analysis relative to control; type: functional
Procedure, shortened: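 Cells exposed to compound at MIC for 2 h; total RNA isolated, cDNA synthesised, ERG11 measured by real-time qPCR with ACT1 as endogenous control. Triplicate independent experiments; mean ± standard deviation.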

[33] = system: Candida albicans; test: Inhibition of ergosterol biosynthesis in fluconazole susceptible Candida albicans ATCC 90028 at 0.5 to 1 times MIC relative to control; type: functional
Procedure, shortened: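 ATCC90028 grown in 50 ml TSB with MIC and ½ MIC of compound; untreated and 8 μg mL–1 fluconazole controls. Sterols extracted by alcoholic KOH method and spectrophotometrically scanned; ergosterol % calculated from A281.5 and A230 (E values 290 and 518) with dilution factor, per pellet weight.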

Row | SMILES | MIC [1] [µg/mL] | inhibition [2] [%] | inhibition [3] [%] | inhibition [4] [%] | fractional inhibitory concentration index (FICI) [5] | MIC [6] [µg/mL] | inhibition [7] [%] | MIC [8] [µg/mL] | MIC [9] [µg/mL] | fractional inhibitory concentration index (FICI) [10] | fold change (FC) [11] | fractional inhibitory concentration index (FICI) [12] | inhibition [13] [%] | fractional inhibitory concentration index (FICI) [14] | inhibition [15] [%] | fractional inhibitory concentration index (FICI) [16] | MIC [17] [µg/mL] | MIC [18] [µg/mL] | inhibition [19] [%] | MIC [20] [µg/mL] | further results
1 | O=C(/C=C/c1ccc(/C=C/C(=O)c2ccccc2)cc1)c1ccccc1 | 2 to 16 (≈ 5.91 to 47.3 µM) | < 20 | < 20 | < 20 | 0.31 - 1.5 | 2 to 16 (≈ 5.91 to 47.3 µM) | < 20 | 2 to 16 (≈ 5.91 to 47.3 µM) | 16 to 31 (≈ 47.3 to 91.6 µM) | 0.31 - 1.5 | 1.25 - 10 | 0.266 - 0.27 | < 20 | 0.31 - 1.5 | < 20 | 0.266 - 0.27 | 16 to 31 (≈ 47.3 to 91.6 µM) | 16 to 31 (≈ 47.3 to 91.6 µM) | < 20 | 2 to 16 (≈ 5.91 to 47.3 µM) | MIC [21]: 2 to 16 µg/mL (≈ 5.91 to 47.3 µM); MIC [22]: 2 to 16 µg/mL (≈ 5.91 to 47.3 µM); MIC [23]: 2 to 16 µg/mL (≈ 5.91 to 47.3 µM); inhibition [24]: < 20%; fractional inhibitory concentration index (FICI) [25]: 0.31 - 1.5; inhibition (INH) [26]: 49 - 94%; inhibition [27]: < 20%; fractional inhibitory concentration index (FICI) [28]: 0.266 - 0.27; fractional inhibitory concentration index (FICI) [29]: 0.31 - 1.5; fractional inhibitory concentration index (FICI) [30]: 0.31 - 1.5; fractional inhibitory concentration index (FICI) [31]: 0.31 - 1.5; fold change (FC) [32]: 1.5 - 13; inhibition (INH) [33]: 66 - 99%
2 | S=C1NC(c2ccccc2)=CC(c2ccc(C3C=C(c4ccccc4)NC(=S)N3)cc2)N1 (stereo unspecified) | 0.125 to 1 (≈ 0.275 to 2.2 µM) | 28 | 28 | 28 | 0.13 - 0.31 | 0.125 to 1 (≈ 0.275 to 2.2 µM) | 28 | 0.125 to 1 (≈ 0.275 to 2.2 µM) | 2 (≈ 4.4 µM) | 0.13 - 0.31 | 1.25 - 10 | 0.25 - 0.251 | 28 | 0.13 - 0.31 | 28 | 0.25 - 0.251 | 2 (≈ 4.4 µM) | 2 (≈ 4.4 µM) | 28 | 0.125 to 1 (≈ 0.275 to 2.2 µM) | MIC [21]: 0.125 to 1 µg/mL (≈ 0.275 to 2.2 µM); MIC [22]: 0.125 to 1 µg/mL (≈ 0.275 to 2.2 µM); MIC [23]: 0.125 to 1 µg/mL (≈ 0.275 to 2.2 µM); inhibition [24]: 28%; fractional inhibitory concentration index (FICI) [25]: 0.127; inhibition (INH) [26]: 49 - 94%; inhibition [27]: 28%; fractional inhibitory concentration index (FICI) [28]: 0.25 - 0.251; fractional inhibitory concentration index (FICI) [29]: 0.13 - 0.31; fractional inhibitory concentration index (FICI) [30]: 0.13 - 0.31; fractional inhibitory concentration index (FICI) [31]: 0.13 - 0.31; fold change (FC) [32]: 1.5 - 13; inhibition (INH) [33]: 66 - 99%
